Test results taken from ChEMBL document CHEMBL1149183, “Novel benzo[1,4]diazepin-2-one derivatives as endothelin receptor antagonists” (J Med Chem, 2004).

Experiments:
Endothelin receptor [1] = target: T1, Endothelin receptor (Rattus norvegicus, UniProt P26684+P21451); assay: Inhibitory potency at native endothelin A and endothelin B receptors by inhibiting endothelin-1 contractions of rat aortic rings; type: functional
T1 sequence (P26684 whole entry): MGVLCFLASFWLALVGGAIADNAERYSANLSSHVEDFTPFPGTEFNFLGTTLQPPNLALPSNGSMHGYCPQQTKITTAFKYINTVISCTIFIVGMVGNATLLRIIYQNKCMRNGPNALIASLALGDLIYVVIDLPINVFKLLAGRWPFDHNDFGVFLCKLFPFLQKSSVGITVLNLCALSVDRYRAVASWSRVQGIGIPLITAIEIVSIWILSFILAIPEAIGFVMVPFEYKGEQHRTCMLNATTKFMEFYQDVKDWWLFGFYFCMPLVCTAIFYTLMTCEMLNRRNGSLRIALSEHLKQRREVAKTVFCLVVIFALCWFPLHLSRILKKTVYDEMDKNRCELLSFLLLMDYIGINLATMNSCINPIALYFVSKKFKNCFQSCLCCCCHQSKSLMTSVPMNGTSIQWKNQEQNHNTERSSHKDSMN
T1 sequence (P21451 whole entry): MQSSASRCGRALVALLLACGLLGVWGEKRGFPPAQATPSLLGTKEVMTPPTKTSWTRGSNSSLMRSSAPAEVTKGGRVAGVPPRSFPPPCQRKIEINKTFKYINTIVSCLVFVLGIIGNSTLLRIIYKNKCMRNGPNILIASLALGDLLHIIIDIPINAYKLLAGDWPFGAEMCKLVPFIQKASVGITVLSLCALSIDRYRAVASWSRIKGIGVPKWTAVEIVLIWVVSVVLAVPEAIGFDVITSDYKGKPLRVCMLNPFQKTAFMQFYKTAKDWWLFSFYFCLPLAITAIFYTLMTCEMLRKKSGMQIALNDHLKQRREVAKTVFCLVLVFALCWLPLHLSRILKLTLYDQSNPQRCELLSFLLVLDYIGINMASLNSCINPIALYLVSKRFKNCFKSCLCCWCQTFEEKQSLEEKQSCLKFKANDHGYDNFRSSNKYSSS

Endothelin receptor [2] = target: T1, Endothelin receptor; assay: Inhibitory potency at native endothelin A and B receptors by inhibiting sarafotoxin Sf6 contractions of rat tracheal rings; type: functional
Rattus norvegicus [3] = organism: Rattus norvegicus; assay: Duration of action of compound for reducing the blood pressure of rats was determined; type: functional
Method in brief: (§1)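 Single oral dose of 30 mg/kg suspended in 10% arabic gum to hypertensive Dahl salt-sensitive rats carrying telemetry for arterial pressure and heart rate; area between pre- and post-treatment pressure curves calculated; fall in mean arterial pressure and duration of action also taken from recordings.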

Endothelin-1 receptor = target: T2, Endothelin-1 receptor (Homo sapiens, UniProt P25101); assay: Antagonist activity towards human recombinant Endothelin A receptor expressed in chinese hamster ovary (CHO) cells determined using [125I]ET1 as radioligand; type: functional, cell-based
T2 sequence (P25101 whole entry): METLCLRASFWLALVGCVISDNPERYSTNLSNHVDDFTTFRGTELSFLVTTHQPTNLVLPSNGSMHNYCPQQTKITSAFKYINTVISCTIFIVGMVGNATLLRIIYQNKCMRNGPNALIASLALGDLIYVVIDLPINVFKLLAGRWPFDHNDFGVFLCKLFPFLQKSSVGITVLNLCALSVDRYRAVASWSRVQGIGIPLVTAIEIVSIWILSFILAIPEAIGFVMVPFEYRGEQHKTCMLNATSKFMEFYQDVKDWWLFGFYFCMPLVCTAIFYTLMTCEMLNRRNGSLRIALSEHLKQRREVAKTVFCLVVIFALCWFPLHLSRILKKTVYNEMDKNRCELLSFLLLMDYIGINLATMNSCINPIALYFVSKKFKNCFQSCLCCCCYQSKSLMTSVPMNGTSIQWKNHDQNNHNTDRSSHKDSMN

Rattus norvegicus [4] = organism: Rattus norvegicus; assay: Maximum effect on reduction of mean arterial blood pressure was determined in rats; type: functional; method in brief: as §1
Rattus norvegicus [5] = assay: In vivo area between curve (ABC) as calculated from the blood pressure recordings before and after administration of 30 mg/kg to hypertensive Dahl salt sensitive rats; number of rats=6; type: functional; method in brief: as §1
Rattus norvegicus [6] = assay: In vivo area between curve (ABC) as calculated from the blood pressure recordings before and after administration of 30 mg/kg to hypertensive Dahl salt sensitive rats; number of rats=10; type: functional; method in brief: as §1
Cytochrome P450 3A4 = Cytochrome P450 3A4 (Homo sapiens, UniProt P08684); assay: Inhibition of human cytochrome P450 3A4; type: ADME
Chain of Cytochrome P450 3A4 (P08684 whole entry, canonical isoform): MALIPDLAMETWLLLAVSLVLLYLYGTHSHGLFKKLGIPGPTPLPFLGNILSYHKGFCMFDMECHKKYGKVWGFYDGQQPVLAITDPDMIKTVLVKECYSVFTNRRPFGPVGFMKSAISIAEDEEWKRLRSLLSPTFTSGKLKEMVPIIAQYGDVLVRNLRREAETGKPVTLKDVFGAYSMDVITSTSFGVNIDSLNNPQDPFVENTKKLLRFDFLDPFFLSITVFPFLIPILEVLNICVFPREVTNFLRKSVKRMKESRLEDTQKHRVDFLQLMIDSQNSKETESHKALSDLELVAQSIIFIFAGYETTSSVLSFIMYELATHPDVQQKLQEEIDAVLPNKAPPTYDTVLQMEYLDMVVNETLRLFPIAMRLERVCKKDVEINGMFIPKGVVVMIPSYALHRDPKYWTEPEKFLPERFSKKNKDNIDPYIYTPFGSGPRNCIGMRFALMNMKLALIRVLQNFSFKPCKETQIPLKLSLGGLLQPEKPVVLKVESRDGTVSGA
Method in brief: (§2)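 Human liver microsomes with isoform marker reactions near substrate Km: diclofenac 4'-hydroxylation (2C9), dextromethorphan […] (2D6), midazolam 1'-hydroxylation (3A4); metabolite formation by LC-MS/MS; IC50 reported.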

[7] = target: T3, Endothelin receptor type B (Homo sapiens, UniProt P24530); assay: Antagonist activity towards human recombinant Endothelin B receptor expressed in chinese hamster ovary (CHO) cells determined using [125I]ET1 as radioligand; type: functional, cell-based
T3 sequence (P24530 whole entry): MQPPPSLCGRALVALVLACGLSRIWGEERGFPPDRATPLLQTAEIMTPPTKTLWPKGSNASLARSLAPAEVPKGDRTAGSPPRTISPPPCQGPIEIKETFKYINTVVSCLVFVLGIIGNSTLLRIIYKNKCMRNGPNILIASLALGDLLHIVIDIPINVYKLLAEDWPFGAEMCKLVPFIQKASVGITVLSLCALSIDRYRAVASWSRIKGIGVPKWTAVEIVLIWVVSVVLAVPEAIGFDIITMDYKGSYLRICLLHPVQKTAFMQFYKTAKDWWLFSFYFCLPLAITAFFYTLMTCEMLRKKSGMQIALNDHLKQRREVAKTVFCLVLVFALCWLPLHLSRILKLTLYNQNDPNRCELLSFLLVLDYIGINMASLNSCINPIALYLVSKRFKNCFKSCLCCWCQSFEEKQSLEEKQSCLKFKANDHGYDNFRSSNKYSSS

Cytochrome P450 2C9 = Cytochrome P450 2C9 (Homo sapiens, UniProt P11712); assay: Inhibition of human cytochrome P450 2C9; type: ADME; method in brief: as §2
Chain of Cytochrome P450 2C9 (P11712 whole entry): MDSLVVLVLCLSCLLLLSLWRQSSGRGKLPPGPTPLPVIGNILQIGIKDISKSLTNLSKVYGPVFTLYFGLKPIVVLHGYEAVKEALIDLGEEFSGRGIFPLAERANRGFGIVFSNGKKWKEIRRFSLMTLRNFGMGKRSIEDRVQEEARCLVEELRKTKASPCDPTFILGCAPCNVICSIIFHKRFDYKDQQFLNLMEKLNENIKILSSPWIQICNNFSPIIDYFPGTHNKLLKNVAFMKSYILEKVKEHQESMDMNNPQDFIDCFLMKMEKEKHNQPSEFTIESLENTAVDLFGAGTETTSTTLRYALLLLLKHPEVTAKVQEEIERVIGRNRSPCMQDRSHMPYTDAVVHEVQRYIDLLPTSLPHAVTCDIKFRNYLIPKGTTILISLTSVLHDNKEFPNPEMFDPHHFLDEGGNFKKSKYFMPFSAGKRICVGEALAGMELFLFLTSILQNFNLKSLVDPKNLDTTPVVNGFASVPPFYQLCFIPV

Cytochrome P450 2D6 = Cytochrome P450 2D6 (Homo sapiens, UniProt P10635); assay: Inhibition of human cytochrome P450 2D6; type: ADME; method in brief: as §2
Chain of Cytochrome P450 2D6 (P10635 whole entry): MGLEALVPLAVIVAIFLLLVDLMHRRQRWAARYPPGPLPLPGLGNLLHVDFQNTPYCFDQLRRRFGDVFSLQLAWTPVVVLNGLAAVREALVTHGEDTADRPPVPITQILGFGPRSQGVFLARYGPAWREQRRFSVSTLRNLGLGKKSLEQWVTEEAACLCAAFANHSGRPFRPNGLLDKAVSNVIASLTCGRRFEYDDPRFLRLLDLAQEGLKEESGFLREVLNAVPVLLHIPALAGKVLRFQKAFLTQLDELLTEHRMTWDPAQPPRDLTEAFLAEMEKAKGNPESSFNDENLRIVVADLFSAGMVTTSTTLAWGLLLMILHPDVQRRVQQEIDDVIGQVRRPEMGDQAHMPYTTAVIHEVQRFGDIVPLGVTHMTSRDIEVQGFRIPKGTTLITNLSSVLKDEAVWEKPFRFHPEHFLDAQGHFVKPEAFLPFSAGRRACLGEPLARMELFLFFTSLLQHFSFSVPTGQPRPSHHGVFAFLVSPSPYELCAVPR

[8] = Log D value was evaluated; type: physicochemical; conditions: octanol/water, pH 7.4; read-out: Log D7.4
Method in brief: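 Shake-flask partition, n-octanol versus aqueous phase buffered to pH 7.4 (67 mM KH2PO4/67 mM Na2HPO4), volume ratio 1:9; both phases assayed by HPLC.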

Rattus norvegicus [9] = assay: In vivo area between curve (ABC) as calculated from the blood pressure recordings before and after administration of 30 mg/kg to hypertensive Dahl salt sensitive rats; number of rats=12; type: functional; method in brief: as §1
Rattus norvegicus [10] = assay: In vivo area between curve (ABC) as calculated from the blood pressure recordings before and after administration of 30 mg/kg to hypertensive Dahl salt sensitive rats; number of rats=15; type: functional; method in brief: as §1
Rattus norvegicus [11] = assay: In vivo area between curve (ABC) as calculated from the blood pressure recordings before and after administration of 30 mg/kg to hypertensive Dahl salt sensitive rats; number of rats=14; type: functional; method in brief: as §1

Row | Compound | pA2 (Endothelin receptor [1]) | pA2 (Endothelin receptor [2]) | Duration of action (Rattus norvegicus [3]) [h] | IC50 (Endothelin-1 receptor) [nM] | Max effect (Rattus norvegicus [4]) [mmHg] | ABC (Rattus norvegicus [5]) [mmHg·h] | ABC (Rattus norvegicus [6]) [mmHg·h] | IC50 (Cytochrome P450 3A4) [nM] | IC50 [7] [nM] | IC50 (Cytochrome P450 2C9) [nM] | IC50 (Cytochrome P450 2D6) [nM] | logD [8] | ABC (Rattus norvegicus [9]) [mmHg·h] | ABC (Rattus norvegicus [10]) [mmHg·h] | ABC (Rattus norvegicus [11]) [mmHg·h]
1 | COC(c1ccccc1)(c1ccccc1)[C@H](Oc1nc(C)cc(C)n1)C(=O)O (racemic) [AMBRISENTAN] | 7.09 | 5.63 | 32 | 21.7 | -17 | 409 | – | – | – | – | – | – | – | – | –
2 | Cc1cc(C)nc(O[C@H](C(=O)O)[C@@]2(c3ccccc3)NCC(=O)N(Cc3c(F)cc(F)cc3F)c3ccccc32)n1 (racemic) | 8.18 | 6.18 | 54 | 2.5 | -21 | – | 674 | 41000 | 83.6 | > 50000 | > 50000 | 0.4 | – | – | –
3 | Cc1cc(C)nc(O[C@H](C(=O)O)[C@@]2(c3ccccc3)NCC(=O)N(C)c3ccccc32)n1 (racemic) | – | – | – | 12.3 | – | – | – | > 50000 | 184 | > 50000 | > 50000 | -2 | – | – | –
4 | CCCCc1cccc([C@]2([C@H](Oc3nc(C)cc(C)n3)C(=O)O)NCC(=O)N(Cc3c(C)cc(C)cc3C)c3ccccc32)c1 (racemic) | 7.83 | 7.44 | 24 | 18.3 | -21 | – | – | – | 13.6 | – | – | – | 285 | – | –
5 | Cc1cc(C)cc(O[C@H](C(=O)O)[C@@]2(c3ccccc3)NCC(=O)N(Cc3c(F)cccc3Cl)c3ccccc32)c1 (racemic) | 6.59 | 6.89 | 30 | 18.9 | -13 | – | – | – | 184 | – | – | – | 267 | – | –
6 | Cc1cc(C)nc(O[C@H](C(=O)O)[C@@]2(c3cccc(-c4ccccc4)c3)NCC(=O)N(Cc3c(F)cc(F)cc3F)c3ccccc32)n1 (racemic) | 9.03 | 7.07 | 24 | 7.9 | -12 | – | – | 7000 | 89.8 | 28000 | > 50000 | 1.8 | – | 250 | –
7 | Cc1cc(C)cc(O[C@H](C(=O)O)[C@@]2(c3ccccc3)NCC(=O)N(Cc3c(F)cc(F)cc3F)c3ccccc32)c1 (racemic) | 8.27 | 7.02 | 32 | 17.2 | -28 | – | – | 14000 | 565 | 15000 | > 50000 | 2.1 | – | – | 483
8 | CCCCc1cccc([C@]2([C@H](Oc3nc(C)cc(C)n3)C(=O)O)NCC(=O)N(Cc3c(F)cc(F)cc3F)c3ccccc32)c1 (racemic) | 8.36 | 7.72 | 18 | 13.9 | -13 | 214 | – | 5000 | 33.2 | 15000 | > 50000 | 2.3 | – | – | –
9 | Cc1cc(C)nc(O[C@H](C(=O)O)[C@@]2(c3cccc(-c4ccccc4)c3)NCC(=O)N(Cc3c(Cl)cccc3Cl)c3ccccc32)n1 (racemic) | 8.98 | 7.37 | 18 | 16.9 | -15 | – | – | – | 25 | – | – | – | 200 | – | –
10 | CCCCc1cccc([C@]2([C@H](Oc3nc(C)cc(C)n3)C(=O)O)NCC(=O)N(Cc3c(F)cccc3Cl)c3ccccc32)c1 (racemic) | 8.72 | 7.88 | 36 | 7.6 | -23 | – | – | – | 7.1 | – | – | – | 409 | – | –
11 | COc1ccc(CN2C(=O)CN[C@](c3cccc(C)c3)([C@H](Oc3nc(C)cc(C)n3)C(=O)O)c3ccccc32)cc1 (racemic) | 6.32 | – | – | 6.3 | – | – | – | – | 50.7 | – | – | – | – | – | –
12 | COC(=O)c1ccc(CN2C(=O)CN[C@](c3ccccc3)([C@H](Oc3nc(C)cc(C)n3)C(=O)O)c3ccccc32)cc1 (racemic) | 6.98 | – | – | 7.4 | – | – | – | – | 70.3 | – | – | – | – | – | –
13 | Cc1cc(C)nc(O[C@H](C(=O)O)[C@@]2(c3ccccc3)NCC(=O)N(CCO)c3ccccc32)n1 (racemic) | 6.79 | – | – | 6.9 | – | – | – | – | 108 | – | – | – | – | – | –
14 | CCc1cccc([C@]2([C@H](Oc3nc(C)cc(C)n3)C(=O)O)NCC(=O)N(Cc3ccc(OC)cc3)c3ccccc32)c1 (racemic) | 7.55 | – | – | 3.1 | – | – | – | – | 68 | – | – | – | – | – | –
15 | Cc1cc(C)nc(O[C@H](C(=O)O)[C@@]2(c3ccccc3)NCC(=O)N(Cc3c(F)ccc(F)c3F)c3ccccc32)n1 (racemic) | 8.38 | – | – | 2.4 | – | – | – | – | 13.2 | – | – | – | – | – | –
